We go through six molecules from ChEMBL document CHEMBL1124364, “3-Sulfonyl-1-carba-1-dethiacephems” (1989).

≈ marks a conversion by molar mass, not a printed value.

Common to all, as to assay type: functional
One assay deals with Morganella morganii. Nature of the assay: Minimum inhibitory concentration against Proteus morganii (PR 15). The following applies: Morganella morganii; read-out: MIC. Summed up: (§1)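 Agar dilution: compounds diluted in 0.1 M phosphate buffer pH 7.0 and incorporated into Mueller-Hinton agar with 1% Bacto-Supplement C at 50 °C. Fresh overnight cultures diluted to about 1×10^4 cells/µL; 1 µL spotted on plates. Incubated overnight at 35 °C in ambient air. MIC taken as the lowest concentration preventing visible growth.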

The subject of another assay is Haemophilus influenzae. Nature of the assay: Minimum inhibitory concentration against Haemophilus influenzae (C.L.). Conditions: Haemophilus influenzae; read-out: MIC. An outline of the steps: as §1
Assay [1] relates to Enterobacter cloacae. Nature of the assay: Minimum inhibitory concentration against Enterobacter cloacae (265A beta-lactamase containing). The following applies: Enterobacter cloacae; read-out: MIC. An outline of the steps:
as §1

In a further assay the test system is Salmonella. Nature of the assay: Minimum inhibitory concentration against Salmonella (X514). The following applies: Salmonella; read-out: MIC. An outline of the steps:
as §1

In assay [2] the test system is Escherichia coli. Nature of the assay: Minimum inhibitory concentration against Escherichia coli (TEM beta-lactamase containing). The following applies: Escherichia coli; read-out: MIC. An outline of the steps: as §1
The test system of assay [3] is Klebsiella. Nature of the assay: Minimum inhibitory concentration against Klebsiella (KAE beta-lactamase containing). The following applies: Klebsiella; read-out: MIC. An outline of the steps:
as §1

A further assay relates to Streptococcus pneumoniae. Nature of the assay: Minimum inhibitory concentration against Streptococcus pneumoniae (PARK). The following applies: Streptococcus pneumoniae; read-out: MIC. An outline of the steps:
as §1

Assay [4] relates to Enterobacter cloacae. Nature of the assay: Minimum inhibitory concentration against Enterobacter cloacae (EB5). The following applies: Enterobacter cloacae; read-out: MIC. An outline of the steps:
as §1

For assay [5], the system named is Escherichia coli. Nature of the assay: Minimum inhibitory concentration against Escherichia coli (EC14). The following applies: Escherichia coli; read-out: MIC. Summed up:
as §1

The next assay relates to Staphylococcus aureus. Nature of the assay: Minimum inhibitory concentration against Staphylococcus aureus (X1.1). The following applies: Staphylococcus aureus; read-out: MIC. Summed up:
as §1

The subject of the next assay is Pseudomonas aeruginosa. Nature of the assay: Minimum inhibitory concentration against Pseudomonas aeruginosa (X528). The following applies: Pseudomonas aeruginosa; read-out: MIC. An outline of the steps: as §1
Assay [6] relates to Klebsiella. Nature of the assay: Minimum inhibitory concentration against Klebsiella (X26). The following applies: Klebsiella; read-out: MIC. Summed up: as §1
For another assay, the system named is Providencia rettgeri. Nature of the assay: Minimum inhibitory concentration against Proteus rettgeri (C24). Conditions: Providencia rettgeri; read-out: MIC. An outline of the steps: as §1
The test system of assay [7] is Staphylococcus epidermidis. Nature of the assay: Minimum inhibitory concentration against Staphylococcus epidermidis (222). Conditions: Staphylococcus epidermidis; read-out: MIC. Summed up: as §1
The test system of another assay is Streptococcus pyogenes. Nature of the assay: Minimum inhibitory concentration against Streptococcus pyogenes (C203). The following applies: Streptococcus pyogenes; read-out: MIC. An outline of the steps: as §1

On to `CO/N=C(/C(=O)N[C@@H]1C(=O)N2C(C(=O)O)=C(S(=O)(=O)C(C)C)CC[C@H]12)c1csc(N)n1`, for which the MIC in the assay with Morganella morganii is 4 µg/mL (≈ 8.48 µM); in the assay on Haemophilus influenzae it was 0.5 µg/mL (≈ 1.06 µM); with Enterobacter cloacae [1] it was greater than 128 µg/mL; in the assay with Salmonella it was 0.06 µg/mL (≈ 0.127 µM); with Escherichia coli [2] it was 1 µg/mL (≈ 2.12 µM); in the assay with Klebsiella [3], greater than 128 µg/mL. For the same molecule, the MIC with Streptococcus pneumoniae is 0.06 µg/mL (≈ 0.127 µM); in the assay on Enterobacter cloacae [4], 1 µg/mL (≈ 2.12 µM); in the assay with Escherichia coli [5], 0.25 µg/mL (≈ 0.53 µM); with Staphylococcus aureus it was 8 µg/mL (≈ 17 µM); with Pseudomonas aeruginosa, greater than 128 µg/mL; with Klebsiella [6], 0.125 µg/mL (≈ 0.265 µM). Further, the MIC in the assay with Providencia rettgeri amounted to 0.25 µg/mL (≈ 0.53 µM); in assay [7], 16 µg/mL (≈ 33.9 µM); in the assay on Streptococcus pyogenes it was 2 µg/mL (≈ 4.24 µM).
Regarding `CO/N=C(/C(=O)N[C@@H]1C(=O)N2C(C(=O)O)=C(S(=O)(=O)C3CC3)CC[C@H]12)c1csc(N)n1`, the MIC with Morganella morganii is 2 µg/mL (≈ 4.26 µM); in the assay on Haemophilus influenzae, 0.25 µg/mL (≈ 0.532 µM); in the assay on Enterobacter cloacae [1], greater than 128 µg/mL; in the assay with Salmonella, 0.125 µg/mL (≈ 0.266 µM); in the assay with Escherichia coli [2], 0.5 µg/mL (≈ 1.06 µM); with Klebsiella [3], greater than 128 µg/mL. Besides, the MIC is 0.03 µg/mL (≈ 0.0639 µM) in the assay on Streptococcus pneumoniae; 0.5 µg/mL (≈ 1.06 µM) with Enterobacter cloacae [4]; 0.06 µg/mL (≈ 0.128 µM) in the assay with Escherichia coli [5]; 4 µg/mL (≈ 8.52 µM) with Staphylococcus aureus; greater than 128 µg/mL with Pseudomonas aeruginosa; 0.06 µg/mL (≈ 0.128 µM) in the assay on Klebsiella [6]. Further, the figures for the MIC (with Providencia rettgeri; in [7]; in the assay with Streptococcus pyogenes) were 1 µg/mL (≈ 2.13 µM), 8 µg/mL (≈ 17 µM) and 0.015 µg/mL (≈ 0.0319 µM), respectively.
With `CCCS(=O)(=O)C1=C(C(=O)O)N2C(=O)[C@@H](NC(=O)/C(=N/OC)c3csc(N)n3)[C@H]2CC1`, the MIC was 2 µg/mL (≈ 4.24 µM) in the assay on Morganella morganii; 0.25 µg/mL (≈ 0.53 µM) with Haemophilus influenzae; greater than 128 µg/mL in the assay on Enterobacter cloacae [1]; 0.125 µg/mL (≈ 0.265 µM) with Salmonella; 1 µg/mL (≈ 2.12 µM) with Escherichia coli [2]; greater than 128 µg/mL with Klebsiella [3]. Moreover, the MIC is 0.03 µg/mL (≈ 0.0636 µM) in the assay with Streptococcus pneumoniae; 1 µg/mL (≈ 2.12 µM) in the assay with Enterobacter cloacae [4]; 0.125 µg/mL (≈ 0.265 µM) with Escherichia coli [5]; 8 µg/mL (≈ 17 µM) in the assay on Staphylococcus aureus; greater than 128 µg/mL with Pseudomonas aeruginosa; 0.125 µg/mL (≈ 0.265 µM) in the assay with Klebsiella [6]. Further, the MIC worked out at 4 µg/mL (≈ 8.48 µM) with Providencia rettgeri, 8 µg/mL (≈ 17 µM) in assay [7] and 0.03 µg/mL (≈ 0.0636 µM) in the assay on Streptococcus pyogenes.
On to `CO/N=C(/C(=O)N[C@@H]1C(=O)N2C(C(=O)O)=C(S(=O)(=O)c3ccccc3)CC[C@H]12)c1csc(N)n1`, for which the MIC with Morganella morganii is greater than 128 µg/mL; in the assay on Haemophilus influenzae, 0.25 µg/mL (≈ 0.495 µM); in the assay on Enterobacter cloacae [1], greater than 128 µg/mL; with Salmonella, 0.25 µg/mL (≈ 0.495 µM); with Escherichia coli [2], 8 µg/mL (≈ 15.8 µM); in the assay on Klebsiella [3], greater than 128 µg/mL. The MIC is 0.06 µg/mL (≈ 0.119 µM) in the assay on Streptococcus pneumoniae; 8 µg/mL (≈ 15.8 µM) with Enterobacter cloacae [4]; 2 µg/mL (≈ 3.96 µM) in the assay with Escherichia coli [5]; 8 µg/mL (≈ 15.8 µM) in the assay on Staphylococcus aureus; greater than 128 µg/mL in the assay with Pseudomonas aeruginosa; 1 µg/mL (≈ 1.98 µM) in the assay with Klebsiella [6]. Besides, the values for the MIC (with Providencia rettgeri; in assay [7]; with Streptococcus pyogenes) were 1 µg/mL (≈ 1.98 µM), 16 µg/mL (≈ 31.6 µM) and 1 µg/mL (≈ 1.98 µM), respectively.
Take `CO/N=C(/C(=O)N[C@@H]1C(=O)N2C(C(=O)O)=C(S(=O)(=O)c3c(C)noc3C)CC[C@H]12)c1csc(N)n1`: the MIC in the assay on Morganella morganii is 2 µg/mL (≈ 3.81 µM); with Haemophilus influenzae, 0.25 µg/mL (≈ 0.477 µM); with Enterobacter cloacae [1] it was greater than 128 µg/mL; in the assay with Salmonella, 4 µg/mL (≈ 7.63 µM); in the assay with Escherichia coli [2], 8 µg/mL (≈ 15.3 µM); in the assay on Klebsiella [3] it was greater than 128 µg/mL. Also, the MIC in the assay with Streptococcus pneumoniae was 0.03 µg/mL (≈ 0.0572 µM); with Enterobacter cloacae [4] it was 8 µg/mL (≈ 15.3 µM); in the assay on Escherichia coli [5], 2 µg/mL (≈ 3.81 µM); with Staphylococcus aureus, 4 µg/mL (≈ 7.63 µM); in the assay with Pseudomonas aeruginosa, greater than 128 µg/mL; with Klebsiella [6], 1 µg/mL (≈ 1.91 µM). Also, the MIC in the assay on Providencia rettgeri was 16 µg/mL (≈ 30.5 µM); in assay [7], 8 µg/mL (≈ 15.3 µM); in the assay on Streptococcus pyogenes it was 0.03 µg/mL (≈ 0.0572 µM).
Regarding `CCS(=O)(=O)C1=C(C(=O)O)N2C(=O)[C@@H](NC(=O)/C(=N/OC)c3csc(N)n3)[C@H]2CC1`, the MIC in the assay on Morganella morganii is 2 µg/mL (≈ 4.37 µM); with Haemophilus influenzae, 0.25 µg/mL (≈ 0.546 µM); with Enterobacter cloacae [1], greater than 128 µg/mL; with Salmonella, 0.06 µg/mL (≈ 0.131 µM); in the assay on Klebsiella [3] it was greater than 128 µg/mL; with Streptococcus pneumoniae, 0.03 µg/mL (≈ 0.0656 µM). The MIC in the assay on Enterobacter cloacae [4] was 1 µg/mL (≈ 2.19 µM); with Escherichia coli [5], 0.06 µg/mL (≈ 0.131 µM); with Staphylococcus aureus, 8 µg/mL (≈ 17.5 µM); in the assay with Pseudomonas aeruginosa, greater than 128 µg/mL; with Klebsiella [6], 0.06 µg/mL (≈ 0.131 µM); with Providencia rettgeri, 0.125 µg/mL (≈ 0.273 µM). For the same molecule, the MIC in assay [7] amounted to 16 µg/mL (≈ 35 µM); with Streptococcus pyogenes it was 0.03 µg/mL (≈ 0.0656 µM).
